Assay results: ChEMBL document CHEMBL5385966, “Synthesis and biological evaluation of new naphthalimide-thiourea derivatives as potent antimicrobial agents active against multidrug-resistant Staphylococcus aureus and Mycobacterium tuberculosis” (RSC Med Chem, 2024)
In brackets after ≈: the same amount, converted by molar mass. Activity calls are given as the source filed them. The calls are words filed in the database; no cut-off is given here.

Columns and labels:
Staphylococcus aureus [1] = experiment: Antibacterial activity against methicillin/ceftriaxone/meropenem/vancomycin/teicoplanin-resistant Staphylococcus aureus VRS4 clinical isolate assessed as bacterial growth inhibition incubated for 16 to 18 hrs by CLSI based antibiotic susceptibility testing method; assay type: functional; conditions: time 16-18 hrs
Method in brief: (§1)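 Broth microdilution in cation-adjusted Mueller-Hinton broth. Compounds were tested at […], with levofloxacin as reference and medium-only controls. Plates were incubated at 37 °C for 16-18 h. MIC was the lowest concentration with no visible growth; three independent determinations, each in duplicate.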

Staphylococcus aureus [2] = experiment: Antibacterial activity against methicillin-sensitive Staphylococcus aureus ATCC 29213 clinical isolate assessed as bacterial growth inhibition incubated for 16 to 18 hrs by CLSI based antibiotic susceptibility testing method; assay type: functional; conditions: time 16-18 hrs; method in brief: as §1
Staphylococcus aureus [3] = experiment: Antibacterial activity against methicillin/ceftriaxone/meropenem-resistant Staphylococcus aureus NRS10193 clinical isolate assessed as bacterial growth inhibition incubated for 16 to 18 hrs by CLSI based antibiotic susceptibility testing method; assay type: functional; conditions: time 16-18 hrs; method in brief: as §1
[4] = Cytotoxicity against African green monkey Vero cells by MTT assay; assay type: toxicity, cell-based; conditions: chlorocebus sabaeus
Method in brief: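 Vero cells were seeded at ~10³ per well at 37 °C, 5% CO2. After 24 h, compounds were added at 5-100 mg/L for 72 h. […] was added for 4 h, formazan was dissolved in DMSO and read at 540 nm. CC50 was taken as the lowest concentration reducing viability by 50%; doxorubicin was the positive control; triplicate.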

Staphylococcus aureus [5] = experiment: Antibacterial activity against methicillin/ceftriaxone/meropenem-resistant Staphylococcus aureus NRS10191 clinical isolate assessed as bacterial growth inhibition incubated for 16 to 18 hrs by CLSI based antibiotic susceptibility testing method; assay type: functional; conditions: time 16-18 hrs; method in brief: as §1
Staphylococcus aureus [6] = experiment: Antibacterial activity against methicillin/ceftriaxone/meropenem/gentamycin/linezolid-resistant Staphylococcus aureus NRS10100 clinical isolate assessed as bacterial growth inhibition incubated for 16 to 18 hrs by CLSI based antibiotic susceptibility testing method; assay type: functional; conditions: time 16-18 hrs; method in brief: as §1
Staphylococcus aureus [7] = experiment: Antibacterial activity against methicillin/ceftriaxone/meropenem/gentamycin/linezolid-resistant Staphylococcus aureus NRS10119 clinical isolate assessed as bacterial growth inhibition incubated for 16 to 18 hrs by CLSI based antibiotic susceptibility testing method; assay type: functional; conditions: time 16-18 hrs; method in brief: as §1
Staphylococcus aureus [8] = experiment: Antibacterial activity against methicillin/ceftriaxone/meropenem-resistant Staphylococcus aureus NRS10129 clinical isolate assessed as bacterial growth inhibition incubated for 16 to 18 hrs by CLSI based antibiotic susceptibility testing method; assay type: functional; conditions: time 16-18 hrs; method in brief: as §1
[9] = Selectivity index, ratio of CC50 for African green monkey Vero cells to MIC for Staphylococcus aureus ATCC 29213; assay type: toxicity, cell-based; conditions: read-out: Selectivity Index
[10] = test system: Mycolicibacterium fortuitum; experiment: Antimycobacterial activity against Mycobacterium fortuitum ATCC 6841 assessed as bacterial growth inhibition incubated for 72 hrs by resazurin dye based broth microdilution method; assay type: functional, organism-based
Method in brief: (§2)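 Broth microdilution in Middlebrook 7H9 with 10% ADC-Tween-80 (0.2% glycerol, 0.05% Tween-80), inoculum ~10⁶ cfu/mL. Compounds came from 10 mg/mL DMSO stocks and were tested as two-fold serial dilutions at 37 °C, 7 days for M. tuberculosis H37Rv and 72 h for NTM. Growth was read visually with PrestoBlue resazurin dye; MIC was the lowest concentration preventing growth. Triplicate determinations, each in duplicate.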

Escherichia coli = experiment: Antibacterial activity against Escherichia coli ATCC 25922 assessed as bacterial growth inhibition incubated for 16 to 18 hrs by CLSI based antibiotic susceptibility testing method; assay type: functional, organism-based; conditions: time 16-18 hrs; method in brief: as §1
[11] = test system: Mycobacterium tuberculosis; experiment: Antimycobacterial activity against Mycobacterium tuberculosis H37Rv ATCC 27294 assessed as bacterial growth inhibition incubated for 7 days by resazurin dye based broth microdilution method; assay type: functional; conditions: H37Rv ATCC 27294, 168 h, time 7 day; method in brief: as §2
Staphylococcus aureus [12] = experiment: Antibacterial activity against methicillin/ceftriaxone/meropenem-resistant Staphylococcus aureus NRS10192 clinical isolate assessed as bacterial growth inhibition incubated for 16 to 18 hrs by CLSI based antibiotic susceptibility testing method; assay type: functional; conditions: time 16-18 hrs; method in brief: as §1
Staphylococcus aureus [13] = experiment: Antibacterial activity against methicillin/ceftriaxone/meropenem-resistant Staphylococcus aureus NRS10198 clinical isolate assessed as bacterial growth inhibition incubated for 16 to 18 hrs by CLSI based antibiotic susceptibility testing method; assay type: functional; conditions: time 16-18 hrs; method in brief: as §1
Staphylococcus aureus [14] = experiment: Antibacterial activity against methicillin/ceftriaxone/meropenem/vancomycin/teicoplanin-resistant Staphylococcus aureus VRS12 clinical isolate assessed as bacterial growth inhibition incubated for 16 to 18 hrs by CLSI based antibiotic susceptibility testing method; assay type: functional; conditions: time 16-18 hrs; method in brief: as §1
Staphylococcus aureus [15] = experiment: Antibacterial activity against methicillin/ceftriaxone/meropenem-resistant Staphylococcus aureus NRS10186 clinical isolate assessed as bacterial growth inhibition incubated for 16 to 18 hrs by CLSI based antibiotic susceptibility testing method; assay type: functional; conditions: time 16-18 hrs; method in brief: as §1
Staphylococcus aureus [16] = experiment: Antibacterial activity against methicillin/ceftriaxone-resistant Staphylococcus aureus NRS10194 clinical isolate assessed as bacterial growth inhibition incubated for 16 to 18 hrs by CLSI based antibiotic susceptibility testing method; assay type: functional; conditions: time 16-18 hrs; method in brief: as §1
Staphylococcus aureus [17] = experiment: Antibacterial activity against methicillin/ceftriaxone/meropenem/gentamycin/vancomycin/teicoplanin-resistant Staphylococcus aureus VRS1 clinical isolate assessed as bacterial growth inhibition incubated for 16 to 18 hrs by CLSI based antibiotic susceptibility testing method; assay type: functional; conditions: time 16-18 hrs; method in brief: as §1
Mycobacteroides chelonae = experiment: Antimycobacterial activity against Mycobacteroides chelonae ATCC 35752 assessed as bacterial growth inhibition incubated for 72 hrs by resazurin dye based broth microdilution method; assay type: functional, organism-based; method in brief: as §2
Klebsiella pneumoniae = experiment: Antibacterial activity against Klebsiella pneumoniae BAA 1705 assessed as bacterial growth inhibition incubated for 16 to 18 hrs by CLSI based antibiotic susceptibility testing method; assay type: functional, organism-based; conditions: time 16-18 hrs; method in brief: as §1
[18] = test system: Mycobacteroides abscessus; experiment: Antimycobacterial activity against Mycobacterium abscessus ATCC 19977 assessed as bacterial growth inhibition incubated for 72 hrs by resazurin dye based broth microdilution method; assay type: functional, organism-based; method in brief: as §2
Pseudomonas aeruginosa = experiment: Antibacterial activity against Pseudomonas aeruginosa ATCC 27853 assessed as bacterial growth inhibition incubated for 16 to 18 hrs by CLSI based antibiotic susceptibility testing method; assay type: functional, organism-based; conditions: time 16-18 hrs; method in brief: as §1
Acinetobacter baumannii = experiment: Antibacterial activity against Acinetobacter baumannii BAA 1605 assessed as bacterial growth inhibition incubated for 16 to 18 hrs by CLSI based antibiotic susceptibility testing method; assay type: functional, organism-based; conditions: time 16-18 hrs; method in brief: as §1
Staphylococcus aureus [19] = experiment: Antibacterial activity against Staphylococcus aureus ATCC 29213 assessed as bacterial growth inhibition incubated for 16 to 18 hrs by CLSI based antibiotic susceptibility testing method; assay type: functional; conditions: time 16-18 hrs; method in brief: as §1

SMILES | MIC (Staphylococcus aureus [1]) [µg/mL] | MIC (Staphylococcus aureus [2]) [µg/mL] | MIC (Staphylococcus aureus [3]) [µg/mL] | MIC (Staphylococcus aureus [5]) [µg/mL] | MIC (Staphylococcus aureus [6]) [µg/mL] | MIC (Staphylococcus aureus [7]) [µg/mL] | MIC (Staphylococcus aureus [8]) [µg/mL] | growth inhibition (GI) [10] | growth inhibition (GI) (Escherichia coli) | MIC [11] [µg/mL] | MIC (Staphylococcus aureus [12]) [µg/mL] | MIC (Staphylococcus aureus [13]) [µg/mL] | MIC (Staphylococcus aureus [14]) [µg/mL] | MIC (Staphylococcus aureus [15]) [µg/mL] | MIC (Staphylococcus aureus [16]) [µg/mL] | MIC (Staphylococcus aureus [17]) [µg/mL] | growth inhibition (GI) (Mycobacteroides chelonae) | growth inhibition (GI) (Klebsiella pneumoniae) | growth inhibition (GI) [18] | growth inhibition (GI) (Pseudomonas aeruginosa) | further results
O=C(CN1C(=O)c2cccc3cccc(c23)C1=O)NC1CCN(C(=S)NC2CCCCC2)CC1 | 0.25 (≈ 0.522 µM) | 0.25 (≈ 0.522 µM) | 0.125 (≈ 0.261 µM) | 0.125 (≈ 0.261 µM) | 0.25 (≈ 0.522 µM) | 0.125 (≈ 0.261 µM) | 0.5 (≈ 1.04 µM) | inactive | inactive | > 64 | 0.25 (≈ 0.522 µM) | 0.25 (≈ 0.522 µM) | 0.25 (≈ 0.522 µM) | 0.125 (≈ 0.261 µM) | 0.25 (≈ 0.522 µM) | 0.5 (≈ 1.04 µM) | inactive | inactive | inactive | inactive | CC50 [4]: > 10 µg/mL; selectivity ratio [9]: > 40; growth inhibition (GI) (Acinetobacter baumannii): inactive; MIC (Staphylococcus aureus [19]): 0.25 µg/mL (≈ 0.522 µM)
O=C(CN1C(=O)c2cccc3cccc(c23)C1=O)NC1CCN(C(=S)NC2CCCCCC2)CC1 | 1 (≈ 2.03 µM) | 1 (≈ 2.03 µM) | 0.5 (≈ 1.01 µM) | 0.5 (≈ 1.01 µM) | 0.5 (≈ 1.01 µM) | 0.5 (≈ 1.01 µM) | 1 (≈ 2.03 µM) | inactive | inactive | > 64 | 1 (≈ 2.03 µM) | 1 (≈ 2.03 µM) | 1 (≈ 2.03 µM) | 0.5 (≈ 1.01 µM) | 1 (≈ 2.03 µM) | 1 (≈ 2.03 µM) | inactive | inactive | inactive | inactive | CC50 [4]: > 100 µg/mL; selectivity ratio [9]: > 200; growth inhibition (GI) (Acinetobacter baumannii): inactive; MIC (Staphylococcus aureus [19]): 0.5 µg/mL (≈ 1.01 µM)
C[C@@H](O)[C@H]1C(=O)N2C(C(=O)O)=C(S[C@@H]3CN[C@H](C(=O)N(C)C)C3)[C@H](C)[C@H]12 [MEROPENEM] | 64 (≈ 167 µM) | 0.125 (≈ 0.326 µM) | 64 (≈ 167 µM) | 64 (≈ 167 µM) | 32 (≈ 83.4 µM) | 64 (≈ 167 µM) | 2 (≈ 5.22 µM) | – | – | – | 4 (≈ 10.4 µM) | 64 (≈ 167 µM) | 8 (≈ 20.9 µM) | 4 (≈ 10.4 µM) | 1 (≈ 2.61 µM) | 64 (≈ 167 µM) | – | – | – | – | –
C[C@H]1COc2c(N3CCN(C)CC3)c(F)cc3c(=O)c(C(=O)O)cn1c23 [LEVOFLOXACIN ANHYDROUS] | > 64 | 0.25 (≈ 0.692 µM) | 32 (≈ 88.6 µM) | 16 (≈ 44.3 µM) | 0.125 (≈ 0.346 µM) | 16 (≈ 44.3 µM) | 0.25 (≈ 0.692 µM) | inactive | inactive | 0.6 (≈ 1.66 µM) | 8 (≈ 22.1 µM) | 32 (≈ 88.6 µM) | 32 (≈ 88.6 µM) | 4 (≈ 11.1 µM) | 0.125 (≈ 0.346 µM) | 32 (≈ 88.6 µM) | inactive | inactive | inactive | inactive | growth inhibition (GI) (Acinetobacter baumannii): inactive; MIC (Staphylococcus aureus [19]): 0.063 µg/mL (≈ 0.174 µM)
